Measured values as given in ChEMBL document CHEMBL1138829, “Conformationally constrained analogues of diacylglycerol. 21. A solid-phase method of synthesis of diacylglycerol lactones as a prelude to a combinatorial approach for the synthesis of protein kinase C isozyme-specific ligands” (J Med Chem, 2004).

Columns and labels:
[1] = target: T1, Protein kinase C alpha type (Homo sapiens, UniProt P17252); experiment: (§1) Displacement of [20-3H]phorbol-12,13-dibutyrate (PDBu) from a recombinant protein kinase C alpha with phosphatidylserine
Procedure, shortened: (§2)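 Competition binding against [20-3H]PDBu using intact recombinant single isozyme PKC-alpha in presence of phosphatidylserine; tested as crude resin-cleaved and purified samples. ID50 obtained by least-squares fit of theoretical sigmoidal competition curve; Ki calculated from ID50 via standard relationship.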

[2] = Partition coefficient (logP); type: physicochemical; settings: octanol/water
[3] = target: T1, Protein kinase C alpha type; experiment: as §1; procedure, shortened: as §2; remark: listed apart in the source
[4] = target: T1, Protein kinase C alpha type; experiment: as §1; procedure, shortened: as §2; remark: listed apart in the source

Row | Compound | Ki [1] | logP [2] | Ki [3] | Ki [4]
1 | O=C1OC(CO)(COC(=O)c2ccc(-c3ccccc3)cc2)C/C1=C/c1ccc(-c2ccccc2)cc1 (configuration not stated) | 22.7 nM | 5.66 | 83.9 nM | 
2 | CCCCCCCC/C=C1/CC(CO)(COC(=O)Cc2ccccc2)OC1=O (configuration not stated) | 43.3 nM | 4.61 | 145 nM | 
3 | CCCCCCCC/C=C1/CC(CO)(COC(=O)c2ccccc2)OC1=O (configuration not stated) | 25.7 nM | 4.36 | 45.6 nM | 
4 | O=C1OC(CO)(COC(=O)c2ccccc2)C/C1=C/c1ccc(-c2ccccc2)cc1 (configuration not stated) | 14.1 nM | 3.9 | 41 nM | 
5 | CCCCCCCC/C=C1/CC(CO)(COC(=O)c2ccc(-c3ccccc3)cc2)OC1=O (configuration not stated) | 28 nM | 6.12 | 41.8 nM | 
6 | CCCCCCCCC/C=C1/CC(CO)(COC(=O)c2ccccc2)OC1=O (configuration not stated) | 20.3 nM | 4.85 |  | 37 nM
7 | CCCCCCCCC/C=C1/CC(CO)(COC(=O)c2ccc(-c3ccccc3)cc2)OC1=O (configuration not stated) | 19.1 nM | 6.61 |  | 52.4 nM
8 | CCCCCCCCC/C=C1/CC(CO)(COC(=O)Cc2ccccc2)OC1=O (configuration not stated) | 43.8 nM | 5.1 |  | 92.5 nM
9 | O=C(Cc1ccccc1)OCC1(CO)C/C(=C/c2ccc(-c3ccccc3)cc2)C(=O)O1 (configuration not stated) | 48 nM | 4.15 | 152 nM | 
